KCNK3 block – human KCNK3 channel inhibition, primary screen | CHO-KCNK3 thallium flux, FluxOR fluorescence; active compounds read low | O14649 | 340,000 compounds, 0.84% hits | B-score at 10 µM | AID 602410;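 active = B-score under library mean minus 4 SD, starting fluorescence ratio at most library mean plus 5 SD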;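 also: more negative B-score means stronger inhibition of thallium flux through KCNK3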
hERG rescue – compounds protecting human hERG from proarrhythmic drug block; Q12809; CHO-hERG, FluxOR thallium flux, dofetilide IC70 present; activation (rescue from dofetilide block), less the hit threshold, % at 10 µM; 310,000 compounds, 0.51% hits; AID 1511;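 active = activation above the mean of controls blocked by dofetilide plus 5 SD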;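 also: thallium influx through hERG after potassium depolarization seen as dye fluorescence rise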
KCNQ1 inh – blocks the human KCNQ1 potassium channel | AID 2642 | B-score at 10 µM | P51787 | CHO-K1 KCNQ1, FluxOR thallium flux fluorescence; active compounds read high | 310,000 compounds, 1.3% hits;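 active = compounds whose thallium flux B-score, printed positive for inhibition, exceeds three library SD while starting fluorescence stays within three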;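 also: channel opened by potassium depolarization with thallium stimulus after 20 min compound exposure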
Target sequence (P51787 whole entry, looked up): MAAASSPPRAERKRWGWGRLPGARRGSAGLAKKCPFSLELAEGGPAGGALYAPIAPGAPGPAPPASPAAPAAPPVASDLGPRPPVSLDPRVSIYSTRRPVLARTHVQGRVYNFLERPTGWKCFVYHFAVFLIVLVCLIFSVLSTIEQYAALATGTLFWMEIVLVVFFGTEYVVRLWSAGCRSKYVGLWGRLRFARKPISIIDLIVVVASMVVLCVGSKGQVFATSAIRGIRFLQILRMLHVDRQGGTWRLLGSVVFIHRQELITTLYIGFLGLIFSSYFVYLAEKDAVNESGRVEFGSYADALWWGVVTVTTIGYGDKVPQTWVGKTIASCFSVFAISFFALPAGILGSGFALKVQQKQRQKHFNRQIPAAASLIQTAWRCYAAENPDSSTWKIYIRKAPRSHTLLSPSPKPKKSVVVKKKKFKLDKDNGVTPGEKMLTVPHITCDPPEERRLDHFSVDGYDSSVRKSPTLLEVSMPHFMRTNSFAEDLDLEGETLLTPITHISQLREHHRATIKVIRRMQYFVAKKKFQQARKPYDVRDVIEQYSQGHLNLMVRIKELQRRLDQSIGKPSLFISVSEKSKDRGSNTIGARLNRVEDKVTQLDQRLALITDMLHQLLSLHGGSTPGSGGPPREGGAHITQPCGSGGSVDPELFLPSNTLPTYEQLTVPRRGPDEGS
Kir21 inh – blocks the mouse Kir2.1 inward-rectifier potassium channel | P35561 | HEK293-Kir2.1, FluxOR thallium flux fluorescence; active compounds read low | B-score at 10 µM | 310,000 compounds, 0.85% hits | AID 1672;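 active = fluorescence ratio B-score at or below minus 3 SD of library scores, with starting-brightness B-score within 2 SD, cut at about -4.2 in these data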;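 also: channel flux triggered by added potassium and thallium sulfate stimulus; B-score of peak minus minimum fluorescence over baseline after thallium stimulus; more negative B-score means stronger Kir2.1 block with less thallium influx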
KCNQ1 pot – potentiators or activators of human KCNQ1 potassium channel; P51787; CHO-K1 KCNQ1, thallium flux FluxOR fluorescence; active compounds read high; AID 2648; B-score at 10 µM; 310,000 compounds, 0.35% hits;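 active = fluorescence ratio B-score, a plate-corrected score, at least three library SD, with initial intensity B-score within 5 SD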
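Test system: CHO-K1 cells stably expressing KCNQ1 / Medium: assay buffer / Also added: depolarizing K+/Tl+ stimulus, K2SO4 and Tl2SO4 each 12.5 mM in 5x stock / Incubation: 90 min dye loading and 20 min compound exposure, both at room temperature / Signal: thallium influx via FluxOR fluorescence, kinetic imaging / Evaluation: B score of baseline-normalized fluorescence ratio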
KCNK9 inh – inhibitors of human KCNK9 two-pore domain potassium channel; Q9NPC2; HEK293 KCNK9, FluxOR thallium flux fluorescence; active compounds read low; B-score at 10 µM; 310,000 compounds, 1.2% hits; AID 488922;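 active = ratio B-score over 3 SD below the library mean, with starting fluorescence within 5 SD of its mean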;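 also: negative B-score means less thallium flux so channel inhibition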
Numbers without * were called inactive; i = inactive; . = no result shown. The list is not random: actives were taken first. Their share in the collection is about 3.7%.

SMILES	KCNK3 block	hERG rescue	KCNQ1 inh	Kir21 inh	KCNQ1 pot	KCNK9 inh
Cc1nn2cnnc2c(C)c1Cc1c(F)cccc1Cl	i	-4.2	i	-0.16	i	i
C=CCc1ccc(OCc2ccc(C(=O)OC)o2)c(OC)c1	i	-11.8	i	-1.36	i	i
CNc1ccc(/C=C/C(=O)c2ccc3c(c2)OCCO3)cc1[N+](=O)[O-]	i	-1.7	10*	0.22	i	i
C/C(=N\OCc1ccccc1C#N)c1cc2ccccc2o1	i	-5.0	i	0.54	i	-7.13*
Cc1ccc(Cl)cc1NC(=S)NCCCSC1CCCCC1	i	-14.4	8*	-0.82	i	i
COc1ccc(C(c2c(NC(=O)c3ccco3)sc(C)c2C)N2CCOCC2)cc1 (configuration not stated)	-10.8*	.	.	.	.	.
COc1ccc(C2/C=C\CN(Cc3ccco3)CC(=O)N2Cc2ccc(F)cc2)cc1 (configuration not stated)	i	-7.3	i	-0.84	i	-6.88*
CCNC(=S)NNC(=O)c1cc(-c2cccnc2)nc2ccccc12	i	-10.5	i	1.6	i	i
C=CCc1cc(OC)ccc1OCCOCCN1CCc2ccccc2C1	i	-15.5	i	-11.8*	i	i
Nc1ccc2c(c1)C(=O)c1ccc(N)cc1-2	i	.	.	.	.	.
O=C(/C=C/c1ccc([N+](=O)[O-])cc1)c1cccnc1	i	-17.0	i	-4.28*	i	i
COC(=O)C1CN(C(=O)C(C)Oc2ccc(C(C)C)cc2)c2ccccc2O1 (configuration not stated)	i	-3.5	i	0.76	i	i
O=C(CCNC(=O)c1ccc(Cl)cc1)Nc1ccc(S(=O)(=O)N2CCCCC2)cc1	i	-5.6	i	-2.34	i	i
OCCC1CN(Cc2ccc(-c3ccco3)cc2)CCN1Cc1ccsc1 (configuration not stated)	i	-18.1	i	-4.52*	i	i
Cc1cc(N(C)C)ccc1[N+](=O)[O-]	i	4.7*	i	-0.39	i	i
Cc1ccc(S(=O)(=O)NCc2c(-c3ccccc3)noc2C)cc1	i	-10.3	i	-4.27*	i	i
O=C(O)C1=C[C@@H](C2CCCCC2)C[C@@H](OCc2ccc(CO)cc2)O1	i	-5.1	i	0.15	i	i
N#CCC(=O)Nc1ccc(C(=O)NCCc2c[nH]c3ccccc23)cc1	i	-8.6	i	-0.08	i	i
CCN1C/C(=C/c2cccc([N+](=O)[O-])c2)C(=O)/C(=C/c2cccc([N+](=O)[O-])c2)C1	i	.	.	.	.	.
Cc1cc(-c2nc(-c3ccncc3)no2)ccc1[N+](=O)[O-]	i	-5.0	i	-0.04	i	i
Cc1cccc(OCC(=O)NCc2ccc(F)cc2)c1	i	-3.4	i	-1.61	i	i
CC(=O)c1ccc(-c2cccc(-c3cc(=O)oc4ccc(C(C)(C)C)cc34)c2)cc1	i	.	.	.	.	.
Cc1ccc(-c2csc3ncnc(N4CCN(c5ccccc5O)CC4)c23)cc1	i	-10.9	i	2.34	i	i
Cc1ccc(S(=O)(=O)N2CCOCC2)cc1NC(=O)COC(=O)c1ccc(Br)o1	i	.	.	.	.	.
CCOC(=O)c1c(CSc2ccccc2)n(C)c2ccc(O)c(CN3CCOCC3)c12	i	-27.5	i	-5.37*	i	i
SMILES	KCNK3 block	hERG rescue	KCNQ1 inh	Kir21 inh	KCNQ1 pot	KCNK9 inh
CCOC(=O)C1=C(c2ccccc2)NC(=O)N(C(C)=O)C1c1cccc([N+](=O)[O-])c1 (configuration not stated)	i	-1.2	i	1.03	i	i
CC(C)(C)NC(=O)C(=O)NNC(=O)COc1ccc(Br)cc1	i	5.1*	i	-0.57	8*	i
Cc1cc(-c2nnc(SCC(=O)Nc3ccc(C(F)(F)F)cc3)n2C)no1	i	6.2*	i	-0.04	i	i
CN(C(=O)COC(=O)CCC(=O)c1ccc(Cl)cc1)c1c(N)n(Cc2ccccc2)c(=O)[nH]c1=O	i	-6.6	i	0.65	i	i
Oc1c(Br)cc(Br)cc1C=Nc1cccnc1	i	-18.0	i	-0.86	15*	i
CC1CN(C(=O)Cn2c(=O)oc3ccccc32)CC(C)O1 (configuration not stated)	i	-0.3	i	-0.88	i	i
O=C1C(=O)N(CCN2CCOCC2)C(c2cccnc2)/C1=C(/O)c1ccccc1 (configuration not stated)	.	-8.0	i	1.36	i	i
O=C(NCc1ccc(F)cc1)c1ccc(N2CCc3ccccc32)c([N+](=O)[O-])c1	i	-10.1	i	-5.39*	i	i
CC(=O)Nc1ccc(SCC(=O)Nc2ccccc2-c2ccccc2)cc1	i	-8.4	i	-4.28*	i	i
O=C(Oc1c(Br)cc([N+](=O)[O-])cc1Br)c1cccnc1	i	-12.7	7*	0.89	i	i
COC(=O)C1=CN(Cc2ccc(OC)cc2)C=C(C(=O)OC)C1c1cccs1	i	-8.9	i	0.01	i	-6.66*
O=C(/C=C/c1cccnc1)c1ccc(F)c(F)c1	i	-9.5	i	-5.35*	i	i
CSc1ccc(OC2CCN(Cc3ccccc3)CC2)cc1	i	-16.6	i	-20*	i	i
CCn1c(COc2ccc(C)cc2)nnc1SCC(=O)C(C)(C)C	i	-0.1	i	-2.74	i	i
COc1cc(CC(=O)OCC(=O)NCc2cccs2)cc(OC)c1OC	i	.	.	.	.	.
CCc1nc(SCC(=O)Nc2cc(OC)ccc2OC)c2c(C)c(C)sc2n1	i	-5.7	i	-0.5	i	-6.62*
CCn1c(=O)c(C(=O)NNS(=O)(=O)c2ccc(Br)cc2)c(O)c2ccccc21	i	-9.1	6*	-0.02	i	i
Cc1ccccc1CCN1CCCC(CN(C)CC(C)(C)C)C1 (configuration not stated)	i	-10.3	i	-0.31	i	i
CN(C)CC(CCC(CN(C)C)C(=O)c1ccccc1)C(=O)c1ccccc1 (configuration not stated)	i	-2.4	i	-1.72	20*	i
Cc1ccc(C(=O)N2CCN(Cc3ccc4c(c3)OCO4)CC2)c(Cl)c1	i	-9.5	i	0.15	i	i
O=c1oc2cc(Cl)ccc2n1CSc1nc2ccccc2s1	i	-7.7	i	1.79	i	-6.6*
CCOC(=O)c1sc(NC(=O)CCN2CCN(C)CC2)c(C(=O)OCC)c1C	i	-10.0	i	-5.47*	i	i
CCC(=O)Nc1cc(-c2nn3c(C)nnc3s2)ccc1C	i	-3.8	i	-0.21	8*	i
CCOC(=O)CNc1cccc(C(F)(F)F)c1	i	-14.7	i	1.23	i	i
CCOc1ccc(CSC(=N)N)cc1Cl	i	-11.7	i	-0.5	i	i

Assay outcomes (PubChem)
